Data taken from article PMC3331960 (Nature chemical biology, 2012).
Where “and” joins values, the source holds several entries; their conditions need not be identical. Identical values can stand only once. Where no end group is shown, it is not given here. The star is where a group is joined. Biotin = O=C1N[C@H]2[C@H](CS[C@H]2CCCCC(=O)*)N1

Columns and labels:
[1] = test system: Arabidopsis wild type plants (Col-0); assay: Root elongation assay of seedlings; assay type: in vivo, Arabidopsis thaliana; details: 40 or 80 nM 2,4-D, 4 days, Col-0 seedlings
Summary of the method: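 Seedlings grown 5 days on MS medium, then transferred to medium with 2,4-D. Root elongation was measured after 4 more days and expressed as a proportion of growth without auxin. Col-0, tir1-1 and tir1-1 afb2-3 were tested; error bars are STDEV.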

TIR1-IAA7 DII [2] = biological target: T1, TIR1-IAA7 DII (Arabidopsis thaliana, UniProt Q38825+Q570C0, DEL96-243); assay: Surface plasmon resonance, TIR1 over immobilized IAA7 DII peptide; assay type: binding; details: for dissociation of the TIR1-IAA7 DII complex (SPR): 50 μM ligand concentration; for TIR1 association with the DII peptide (SPR): co-injection of TIR1 with auxin, vs no auxin
TIR1-IAA7 interaction = biological target: T2, TIR1-IAA7 interaction (Arabidopsis thaliana, UniProt Q38825+Q570C0); assay: LexA yeast two-hybrid, auxin-induced TIR1-IAA7 interaction; assay type: cell-based; details: 50 μM auxins in selective media
T2 sequence (Q570C0 1-594): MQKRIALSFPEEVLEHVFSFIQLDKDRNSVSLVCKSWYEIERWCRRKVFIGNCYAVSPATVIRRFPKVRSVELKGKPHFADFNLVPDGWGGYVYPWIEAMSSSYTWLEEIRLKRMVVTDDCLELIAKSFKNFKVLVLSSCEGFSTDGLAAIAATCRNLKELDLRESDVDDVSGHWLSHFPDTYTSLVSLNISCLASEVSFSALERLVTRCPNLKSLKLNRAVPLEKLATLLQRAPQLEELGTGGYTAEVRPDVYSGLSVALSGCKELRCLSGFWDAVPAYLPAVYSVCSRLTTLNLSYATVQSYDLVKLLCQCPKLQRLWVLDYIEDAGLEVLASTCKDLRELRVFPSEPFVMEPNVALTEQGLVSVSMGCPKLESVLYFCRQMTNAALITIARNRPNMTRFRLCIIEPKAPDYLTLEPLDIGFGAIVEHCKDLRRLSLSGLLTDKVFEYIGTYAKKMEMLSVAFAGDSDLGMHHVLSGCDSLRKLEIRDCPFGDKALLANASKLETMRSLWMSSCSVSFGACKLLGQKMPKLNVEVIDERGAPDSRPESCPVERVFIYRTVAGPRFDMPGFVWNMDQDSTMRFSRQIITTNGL
T2 sequence (Q38825 1-243): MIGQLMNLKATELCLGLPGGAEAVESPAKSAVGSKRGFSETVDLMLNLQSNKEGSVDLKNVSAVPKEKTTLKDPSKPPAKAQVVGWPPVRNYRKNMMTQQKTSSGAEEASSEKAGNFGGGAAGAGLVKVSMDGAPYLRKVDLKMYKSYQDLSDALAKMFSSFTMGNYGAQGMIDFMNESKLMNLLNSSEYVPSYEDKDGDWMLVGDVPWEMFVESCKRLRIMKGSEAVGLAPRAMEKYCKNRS

TIR1-IAA7 = biological target: T3, TIR1-IAA7 (Arabidopsis thaliana, UniProt Q38825+Q570C0); assay: [3H]-IAA radioligand binding; details: for Ki: Ki (Mean ± SEM), TIR1-IAA7, cold competitor vs [3H] IAA
T3 sequence (Q570C0 1-594): T2 sequence (Q570C0 1-594)
T3 sequence (Q39255 1-160 partner): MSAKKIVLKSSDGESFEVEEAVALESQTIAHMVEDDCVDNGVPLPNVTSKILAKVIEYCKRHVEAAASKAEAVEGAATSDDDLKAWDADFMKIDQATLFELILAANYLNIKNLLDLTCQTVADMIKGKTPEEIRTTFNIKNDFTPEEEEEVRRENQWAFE
T3 sequence (Q38825 1-243): T2 sequence (Q38825 1-243)
Summary of the method: (§1)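 ASK1-TIR1 or ASK1-AFB5 (0.44 μg, insect cells) with E. coli GST-IAA7 (1:10 molar), >1 h at 4°C in pH 8.0 Tris binding buffer. KD from [³H]-IAA saturation binding. Ki from competition with cold 1-NAA, 2,4-D or picloram against fixed [³H]-IAA (5–100 nM), fitted to a one-site competition model by nonlinear regression. Filter binding with scintillation read-out; triplicates.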

TIR1-IAA31 = TIR1-IAA31 (Arabidopsis thaliana, UniProt Q570C0+Q8H174); assay: [3H]-IAA binding, TIR1-IAA31
Summary of the method: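 ASK1-TIR1 (insect cells, 0.44 μg) and full-length GST-IAA31 (E. coli, 1:10 molar) were incubated with [³H]-IAA >1 h at 4°C in pH 8.0 Tris buffer, then filter-bound and scintillation counted. KD came from nonlinear regression of saturation and/or homologous competition binding data; independent assays run in triplicate.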

TIR1-IAA14 = TIR1-IAA14 (Arabidopsis thaliana, UniProt Q38832+Q570C0); assay: [3H]-IAA homologous competitive binding, TIR1-IAA14; details: TIR1-IAA14, homologous competition
Summary of the method: (§2)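 Homologous competition: insect-cell ASK1-TIR1 (0.44 μg) plus E. coli GST-Aux/IAA (1:10 molar), in pH 8.0 Tris binding buffer, >1 h at 4°C. Fixed [³H]-IAA (5, 10, 25 or 100 nM, kept below half the IC50) with rising cold IAA. Filter binding, scintillation counting. Specific binding fitted to a one-site competition model by nonlinear regression. Independent assays run in triplicate.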

TIR1-IAA7^axr2-1 = TIR1-IAA7^axr2-1 (Arabidopsis thaliana, UniProt Q38825+Q570C0, P87S); assay: [3H]-IAA binding at 200 nM, TIR1-IAA7 axr2-1; details: 200 nM [3H] IAA
Summary of the method: (§3)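 ASK1-TIR1 (tagged, co-expressed in Hi5 insect cells) and GST-Aux/IAA or mutant (E. coli), at 0.44 μg and 1:10 molar ratio as applicable, or synthetic biotinylated degron peptide. Incubated >1 h at 4°C in Tris-HCl pH 8.0/200 mM NaCl/10% glycerol/0.1% Tween 20 with [³H]-IAA (20 Ci/mmol). Trapped on PEI-treated glass-fibre filters, washed thrice, scintillation counted. Nonspecific binding determined with 1000x cold IAA.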

IAA7 = IAA7 (Arabidopsis thaliana, UniProt Q38825); assay: [3H]-IAA binding at 200 nM, IAA7 alone; details: 200 nM [3H] IAA
Summary of the method: as §3

AFB5-IAA7 = AFB5-IAA7 (Arabidopsis thaliana, UniProt Q38825+Q9LTX2); assay: [3H]-IAA radioligand binding
Summary of the method: as §1

TIR1-IAA12 GWPPVR = TIR1-IAA12 GWPPVR (Arabidopsis thaliana, UniProt Q38830+Q570C0, G77R/I76V); assay: [3H]-IAA saturation binding, TIR1-IAA12 GWPPVR
Summary of the method: (§4)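 Saturation binding: insect-cell ASK1-TIR1 (0.44 μg) with GST-tagged full-length, truncated or degron-mutated IAA protein from E. coli (1:10 molar). Incubated >1 h at 4°C in pH 8.0 Tris/NaCl/glycerol/Tween buffer with at least six [³H]-IAA concentrations either side of the KD. Filter-trapped and scintillation counted; nonspecific binding determined with 1000x cold IAA. KD by nonlinear regression; independent assays in triplicate.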

TIR1-IAA7 K35Q R36Q = TIR1-IAA7 K35Q R36Q (Arabidopsis thaliana, UniProt Q38825+Q570C0, K35Q/R36Q); assay: [3H]-IAA binding at 200 nM, TIR1-IAA7 K35Q R36Q; details: 200 nM [3H]-IAA, Lys35Gln Arg36Gln mutant compared to TIR1-IAA7
TIR1-IAA1 = TIR1-IAA1 (Arabidopsis thaliana, UniProt P49677+Q570C0); assay: [3H]-IAA homologous competitive binding, TIR1-IAA1; details: Kd (Mean ± SEM), TIR1-IAA1, homologous competition
Summary of the method: as §2

TIR1-slr = assay: [3H]-IAA binding at 200 nM, TIR1-ASK1 with slr; parameters: species or system Arabidopsis thaliana; details: 200 nM [3H] IAA, TIR1-ASK1 and slr
Summary of the method: as §3

TIR1-IAA17 = TIR1-IAA17 (Arabidopsis thaliana, UniProt P93830+Q570C0); assay: [3H]-IAA homologous competitive binding, TIR1-IAA17; details: Kd (Mean ± SEM), TIR1-IAA17, homologous competition
Summary of the method: as §2

TIR1 = TIR1 (Arabidopsis thaliana, UniProt Q570C0); assay: [3H]-IAA binding at 200 nM, TIR1 alone; details: 200 nM [3H] IAA
Summary of the method: as §3

TIR1-bdl = TIR1-bdl (Arabidopsis thaliana, UniProt Q570C0); assay: [3H]-IAA binding at 200 nM, TIR1-ASK1 with bdl; details: 200 nM [3H] IAA, TIR1-ASK1 and bdl
Summary of the method: as §3

TIR1-IAA3 = TIR1-IAA3 (Arabidopsis thaliana, UniProt Q38822+Q570C0); assay: [3H]-IAA saturation binding, TIR1-IAA3; details: Kd (Mean ± SEM)
Summary of the method: as §4

TIR1-IAA28 = TIR1-IAA28 (Arabidopsis thaliana, UniProt Q570C0+Q9XFM0); assay: [3H]-IAA homologous competitive binding, TIR1-IAA28; details: Kd (Mean ± SEM), TIR1-IAA28, homologous competition
Summary of the method: as §2

TIR1-IAA7 K35Q = TIR1-IAA7 K35Q (Arabidopsis thaliana, UniProt Q38825+Q570C0, K35Q); assay: [3H]-IAA binding at 200 nM, TIR1-IAA7 K35Q; details: 200 nM [3H]-IAA, Lys35Gln mutant compared to TIR1-IAA7
TIR1-IAA7 DII [3] = biological target: T1, TIR1-IAA7 DII; assay: [3H]-IAA saturation binding, TIR1 with biotinylated IAA7 DII peptide; details: Kd (Mean ± SEM), TIR1-biotinylated peptide DII of IAA7, saturation binding
TIR1-DI-DII = TIR1-DI-DII (Arabidopsis thaliana, UniProt Q38825+Q570C0); assay: [3H]-IAA saturation binding, TIR1-DI-DII
Summary of the method: as §4

IAA7 DII = IAA7 DII (Arabidopsis thaliana, UniProt Q38825); assay: [3H]-IAA binding at 200 nM, IAA7 DII peptide alone; details: 200 nM [3H] IAA
Summary of the method: as §3

AFB5-IAA7 DII = AFB5-IAA7 DII (Arabidopsis thaliana, UniProt Q38825+Q9LTX2, DEL96-243); assay: Surface plasmon resonance, AFB5 over immobilized IAA7 DII peptide; assay type: binding; details: 50 μM picloram
TIR1-ASK1 complex = biological target: T4, TIR1-ASK1 complex (Arabidopsis thaliana, UniProt Q570C0;Q39255); assay: SPR
T4 sequence 1: T2 sequence (Q570C0 1-594)
T4 sequence 2: T3 sequence (Q39255 1-160 partner)

## O=C(O)COc1ccc(Cl)cc1Cl [2,4-D, 2,4-dichlorophenoxyacetic acid]
[1]
  root elongation: inhibits root growth elongation
TIR1-IAA7 DII [2]
  dissociation of the TIR1-IAA7 DII complex (SPR): much more rapid dissociation rate
  TIR1 association with the DII peptide (SPR): enhanced association with the peptide
TIR1-IAA7 interaction
  TIR1-IAA7 interaction in yeast (β-galactosidase expression): promoted TIR1-IAA7 interaction, but not to the same extent as IAA
TIR1-IAA7
  Ki: 248 to 1000 nM

## O=C(O)Cc1c[nH]c2ccccc12 [IAA, Indole-3-acetic acid]
TIR1-IAA31
  Kd: > 1000 nM
TIR1-IAA7 DII [2]
  TIR1 association with the DII peptide (SPR): enhanced association with the peptide
TIR1-IAA14
  Kd: 10.1 nM
TIR1-IAA7^axr2-1
  binding of [3H] IAA: did not bind auxin
IAA7
  binding of [3H] IAA: lacked appreciable binding
AFB5-IAA7
  Kd: 51.3 ± 12.6 nM
TIR1-IAA12 GWPPVR
  Kd: 72.5 ± 21.6 nM
TIR1-IAA7 K35Q R36Q
  auxin binding diminished: around 50%
TIR1-IAA1
  Kd: 44.3 ± 6.67 nM
TIR1-slr
  specific binding of [3H] IAA: abolish specific auxin binding
TIR1-IAA17
  Kd: 33 ± 3 nM
TIR1
  binding of [3H] IAA: lacked appreciable binding
TIR1-bdl
  specific binding of [3H] IAA: abolish specific auxin binding
TIR1-IAA3
  Kd: 17 ± 3.43 nM
TIR1-IAA28
  Kd: ~75 nM and 75 nM
TIR1-IAA7 K35Q
  auxin binding diminished: around 50%
TIR1-IAA7 DII [3]
  Kd: 218 nM
TIR1-IAA7
  Kd: 17.8 ± 7.81 nM
TIR1-DI-DII
  Kd: 13.8 ± 4.63 nM
IAA7 DII
  binding of [3H] IAA: lacked appreciable binding

## O=C(O)Cc1cccc2ccccc12 [1-NAA, 1-naphthaleneacetic acid]
TIR1-IAA7 DII [2]
  TIR1 association with the DII peptide (SPR): enhanced association with the peptide
TIR1-IAA7 interaction
  TIR1-IAA7 interaction in yeast (β-galactosidase expression): promoted TIR1-IAA7 interaction, but not to the same extent as IAA

## Nc1c(Cl)c(Cl)nc(C(=O)O)c1Cl [picloram, 4-amino-3,5,6-trichloro-2-pyridinecarboxylic acid]
TIR1-IAA7 DII [2]
  dissociation of the TIR1-IAA7 DII complex (SPR): rapid dissociation
  TIR1 association with the DII peptide (SPR): enhanced association with the peptide
TIR1-IAA7 interaction
  TIR1-IAA7 interaction in yeast (β-galactosidase expression): promoted TIR1-IAA7 interaction, but not to the same extent as IAA
AFB5-IAA7; Ki (Mean ± SEM), AFB5-IAA7, cold competitor vs [3H] IAA
  Ki: 54.9 nM and 54.7 nM
AFB5-IAA7 DII
  assembly of the AFB5-IAA7 complex (SPR): promotes rapid assembly
TIR1-IAA7
  Ki: 3900 ± 910 nM

## Biotin-AKAQVVGWPPVRNYRKN [Biotinylated DII IAA7 peptide (SPR)]
TIR1-ASK1 complex
  binding result: binds
